In the library only some 2.9% were active in any assay of this set; here they are far more common.
Tn7 DDE FP: disrupts Tn7 cyclic peptide binding to fibrin D-Dimer-E complex; FP displacement of FITC-Tn7 peptide from fibrin DD(E); 0% = median of compound wells per plate; P02675; AID 720508; inhibition, % at 8.3 µM; 370,000 compounds, 0.13% hits;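 active means inhibition above the mean of compounds falling within the control limits plus 3 SD of them, cut at about 14% in these data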;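 further: 0% = plate median of compound wells and 100% = 10 µM Aha-Tn7 peptide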
Target sequence (P02675 whole entry, looked up): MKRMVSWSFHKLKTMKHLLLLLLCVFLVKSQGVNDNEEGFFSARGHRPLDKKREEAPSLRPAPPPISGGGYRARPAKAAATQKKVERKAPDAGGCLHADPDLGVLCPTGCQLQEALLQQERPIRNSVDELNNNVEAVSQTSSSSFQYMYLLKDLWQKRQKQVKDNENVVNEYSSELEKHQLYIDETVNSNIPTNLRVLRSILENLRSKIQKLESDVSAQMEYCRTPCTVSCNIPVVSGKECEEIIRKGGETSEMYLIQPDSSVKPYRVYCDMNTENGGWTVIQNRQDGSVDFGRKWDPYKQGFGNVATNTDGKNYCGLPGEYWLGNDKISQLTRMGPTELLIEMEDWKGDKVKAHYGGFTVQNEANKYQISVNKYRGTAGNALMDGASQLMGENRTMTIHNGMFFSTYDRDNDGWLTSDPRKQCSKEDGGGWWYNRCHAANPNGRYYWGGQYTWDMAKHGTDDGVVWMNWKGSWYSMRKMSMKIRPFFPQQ
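Also added: labelled Tn7 tracer, 0.1 µM; Assay system: human fibrin DD(E) protein; Amount: 2 µM fibrin DD(E); Schedule: 10 min compound pre-incubation, 3 h probe incubation at room temperature; Repeats: one replicate per compound; Read-out basis: percent inhibition; Measured by: fluorescence polarization of the labelled Tn7 tracer.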
CRFR2-BP antag: antagonists of CRF-binding protein/CRF-R2 receptor complex. HEK293 CRF-R2/CRF-BP, CRF-induced calcium fluorescence. inhibition, % at 11.8 µM. 350,000 compounds, 0.59% hits;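 active means inhibition of the ligand-induced calcium signal above about 50% at the single tested concentration, limit read from the data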
CendR NRP1 mod: NRP-1/CendR interaction modulation | O14786 | FAM-RPARPAR peptide binding to NRP-1, fluorescence polarization | inhibition, % at 25 µM | 360,000 compounds, 0.85% hits | AID 602438;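 active means inhibition or corrected inhibition above about 18%, plus a signal ratio from 0.5 to 1.5, limit read from the data, passing the limit was not always enough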
DDE Tn6 FP inh: inhibitors of Tn6 peptide binding to human fibrin DD(E). P02675. Fibrin DD(E) TRITC-Tn6 fluorescence polarization displacement. inhibition, % at 8.3 µM. 370,000 compounds, 0.21% hits;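 active means inhibition above a per-campaign cutoff: mean of compounds within control limits plus 3 SD, cut at about 15% in these data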;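 further: 0% = median of all compound wells on the plate and 100% = blocking peptide control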
CRFR2-BP ag: agonists of human CRF-binding protein/CRF-R2 receptor complex; HEK293 CRF-R2/CRF-BP, calcium dye fluorescence (FLIPR); percent of saturating CRF peptide response; activation, % at 13.2 µM; 350,000 compounds, 0.46% hits; AID 588473;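 active means activation of at least 50%, plus an integration ratio under a set limit after plate pattern correction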;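 further: plate controls were neutral control wells without compound for no effect and CRF at EC100 for full effect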
proKLK7 act: activators of human kallikrein-7 zymogen. P49862. purified proKLK7, EDANS-DABCYL substrate fluorescence; 100% is mature enzyme control, 0% vehicle. activation, % at 7 µM. 370,000 compounds, 0.9% hits. AID 652039;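 active means activation above the mean of all tested compounds plus 3 SD, computed per campaign excluding outliers beyond control limits, cut at about 13% in these data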
Target sequence (P49862 whole entry, looked up): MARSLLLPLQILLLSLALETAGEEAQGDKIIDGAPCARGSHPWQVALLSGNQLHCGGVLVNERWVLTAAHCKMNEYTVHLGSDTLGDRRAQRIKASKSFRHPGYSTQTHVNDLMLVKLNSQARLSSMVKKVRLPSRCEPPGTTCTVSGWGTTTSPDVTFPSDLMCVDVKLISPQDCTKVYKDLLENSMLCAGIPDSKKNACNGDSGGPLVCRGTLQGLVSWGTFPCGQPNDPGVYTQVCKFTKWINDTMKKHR
KLK7 act conf: confirmation of human kallikrein-7 zymogen activators. shares compounds with proKLK7 act. purified proKLK7, EDANS-DABCYL substrate fluorescence; scaled: vehicle 0, mature enzyme 100. activation, % at 7 µM. 3,200 compounds, 68% hits;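 active means activation, as change over the incubation, above the mean of all tested compounds plus 3 SD, cut at about 13% in these data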
EDANS interfere: optically interferes with EDANS-DABCYL signal, flagging KLK7 hits. shares compounds with proKLK7 act. EDANS-DABCYL substrate fluorescence interference, no enzyme, 4 h; solvent 0%, active enzyme control 100%. activation, % at 7 µM. 3,200 compounds, 80% hits. AID 686952;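 active means activation above the all-compound mean plus 3 SD, ignoring values outside control-based bounds, cut at about 4.8% in these data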;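 further: value is the 4 h activation minus the activation read at time zero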
EDANS interf: EDANS fluorescence interference in dose response, no enzyme | shares compounds with proKLK7 act | EDANS-DABCYL peptide fluorescence interference | EC50, µM | 250 compounds, 20% hits | AID 720493;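 active means compounds that raise the fluorescence signal in this interference counterscreen, with EC50 at or below 10 µM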;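 further: intact quenched peptide substrate alone read at 355 nm excitation and 520 nm emission; signal is fluorescence gain from T0 to T4 after four hours at room temperature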
Active calls of the source: *; i = inactive; nt = no result shown.

SMILES | Tn7 DDE FP | CRFR2-BP antag | CendR NRP1 mod | DDE Tn6 FP inh | CRFR2-BP ag | proKLK7 act | KLK7 act conf | EDANS interfere | others
CCOCCC(=O)Nc1ccc2c(c1)c(=O)n(C)n2CC=C(C)C | -2.7 | nt | -7.5 | 1.9 | nt | 25.7* | 15.0* | 17.2*
COc1ccc(OC)c(C(=O)CSc2nnc(SCc3cccc4ccccc34)s2)c1 | 2.3 | nt | nt | -5.0 | nt | -0.7 | nt | nt
COc1cc([N+](=O)[O-])ccc1NC(=O)CN1CCc2cc(OC)c(OC)cc2C1 | 7.8 | 7.2 | -13.4 | 6.3 | 0.4 | 24.9* | 1.7 | 1.6
O=C(COC(=O)c1cc(Cl)ccc1O)NNC(=O)c1ccccc1F | -1.0 | -7.5 | 0.2 | -0.6 | -3.2 | 85.7* | 137.4* | 124.0*
O=Cc1ccc(-c2cccs2)s1 | -5.8 | -2.1 | -8.2 | -1.7 | 9.1 | 47.0* | 58.1* | 67.3*
COc1cccc2c1[C@H](/C=C/c1ccccc1)[C@@H]([C@H](O)COC(C)=O)OC2 | -9.0 | nt | nt | -2.5 | nt | 0.0 | nt | nt
CC(=O)NN1C(=O)c2ccccc2NC1c1ccc(N(C)C)cc1 (stereo not drawn) | -0.1 | -1.9 | 2.1 | 3.1 | 3.8 | 7.9 | nt | nt
COc1ccc(C2Nc3ccccc3C(=O)N2NS(C)(=O)=O)cc1OC (stereo not drawn) | -1.9 | 11.6 | 3.2 | 3.0 | 1.3 | 58.9* | 21.6* | 12.8* | EDANS interf=i
O=S1(=O)CC2c3ccc(F)cc3CN2CN1C1CCCC1 (stereo not drawn) | 0.1 | nt | nt | 0.4 | nt | 0.1 | nt | nt
O=C(Nc1ncccn1)c1ccc([N+](=O)[O-])cc1Cl | 0.8 | nt | 12.5 | -2.4 | nt | 0.0 | nt | nt
CCOC(=O)C1=CN(Cc2ccco2)S(=O)(=O)N(C)C1c1ccc(C(F)(F)F)cc1 (stereo not drawn) | 0.2 | -1.1 | 1.9 | -5.7 | 0.8 | -0.2 | nt | nt
CCCC[n+]1c2ccccc2cc2ccccc21 | 4.1 | -21.7 | 2.2 | 2.9 | 1.5 | 64.9* | 69.6* | 74.2*
CCOC(=O)c1csc(NC(=O)C2CCCN(S(=O)(=O)c3ccccc3[N+](=O)[O-])C2)n1 (stereo not drawn) | 4.5 | nt | nt | -3.2 | nt | -0.1 | nt | nt
C#CCOCCOCCOCCNc1nc(N2CCN(C(=O)CCCCCCCCCCNC(=O)Cn3cc(CCCCCN)nn3)CC2)nc(N2CCN(C(=O)CCCCCCCCCCNC(=O)[C@H](CO)n3cc(CCCCCN)nn3)CC2)n1 | nt | -17.1 | 0.4 | nt | 37.7 | nt | nt | nt
CCOC(=O)N1CCC(N2CCCC(C(=O)c3ccc4cc(OC)ccc4c3)C2)CC1 (stereo not drawn) | -1.0 | -11.8 | -19.9 | 2.8 | -0.6 | 68.9* | -29.5 | -45.2
COc1ccc(-n2c(SCc3ccc([N+](=O)[O-])cc3)nnc2-c2ccco2)cc1 | 3.7 | nt | nt | 0.6 | nt | 0.6 | nt | nt
COc1cc(C2Nc3ccc4ccccc4c3C3=C2C(=O)CC(C)(C)C3)ccc1OCC(=O)O (stereo not drawn) | 2.1 | 1.4 | 2.8 | 9.6 | 0.2 | 16.3* | -60.1 | -54.4
N#CCCN(C(=O)COC(=O)CSc1ccc(Cl)cc1)c1ccccc1 | 11.2 | 2.1 | -1.1 | 3.4 | -0.6 | -0.2 | nt | nt
Cc1cc(-c2ccccc2)c2ccc(NC(=O)C(C)(C)C)nc2n1 | -1.9 | -7.5 | 2.9 | 1.1 | -7.6 | 33.0* | 1.2 | 0.7
O=C(COC(=O)c1ccccc1NCCO)Nc1cccc(S(=O)(=O)NC2=NCCCCC2)c1 | -2.7 | -4.3 | -1.8 | -2.9 | 5.1 | 16.6* | 0.4 | -3.9
Cc1ccccc1CN1CCCCC(NC(=O)C2CCCC2)C1=O (stereo not drawn) | 7.0 | nt | nt | 4.0 | nt | 0.9 | nt | nt
CC(=O)OCCc1c2ccccc2c(CCCN(C)C)c2ccccc12 | -1.5 | -7.1 | 24.1 | -1.0 | -0.4 | 15.6* | -7.8 | -7.2
CC(Nc1ccc(Br)cc1)C(=O)N/N=C/c1ccccc1OCc1ccccc1 (stereo not drawn) | -1.5 | -30.1 | 22.6 | 3.0 | 0.3 | 0.0 | nt | nt
CCn1c(Cc2cccs2)nnc1SCC(=O)Nc1cccc2ccccc12 | 4.0 | nt | nt | 0.4 | nt | 0.5 | nt | nt
C=CS(=O)(=O)c1c2cc(OC)ccc2nc2ccc(OC)cc12 | 8.0 | -22.4 | 9.1 | 3.0 | 31.4 | 21.7* | -35.9 | -29.1
SMILES | Tn7 DDE FP | CRFR2-BP antag | CendR NRP1 mod | DDE Tn6 FP inh | CRFR2-BP ag | proKLK7 act | KLK7 act conf | EDANS interfere | others
COC(=O)C(C)Oc1cc(OC(C)C(=O)OC)c2c(C)c(Cl)c(=O)oc2c1 (stereo not drawn) | -1.1 | 28.4 | 8.5 | 0.2 | 2.5 | 65.2* | -39.9 | 29.5*
COC(=O)C1=C(C)N(C)C(C)=C(C(=O)OC)C1c1ccsc1 | -5.8 | 9.2 | 8.8 | -0.1 | -1.3 | 0.6 | nt | nt
CCOC(=O)c1cn(C2CC2)c2c(F)c(NCCCN(C)C)c(F)cc2c1=O | -3.9 | -0.4 | -1.7 | 2.1 | 0.9 | 19.9* | 10.9 | 12.1*
Cc1cc(=O)oc2c3c(cc(OCC(=O)N[C@@H](C)C(=O)O)c12)OC(C)(C)CC3 | 0.9 | 12.8 | 6.7 | 0.4 | 1.6 | 63.9* | 62.0* | 73.3*
CS(=O)(=O)N1CCN(c2ccccc2NC(=O)Cc2ccccc2)CC1 | 3.5 | -35.2 | -6.6 | 0.2 | 2.5 | 0.2 | nt | nt
CN(CCO)c1cccc2c1S(=O)(=O)N(Cc1cn(Cc3cccc(F)c3)nn1)Cc1ccccc1O2 | 3.1 | nt | nt | -5.6 | nt | -0.1 | nt | nt
O=C(O)CCCNS(=O)(=O)c1ccccc1 | 1.2 | 3.1 | 1.8 | -5.5 | 5.9 | -0.4 | nt | nt
O=C(c1ccc(F)cc1F)N(Cc1ccccn1)CC1CCCO1 (stereo not drawn) | 0.7 | nt | nt | 1.6 | nt | 0.7 | nt | nt
Cc1ccc2[nH]c(=O)c(C(c3nnnn3CC3CCCO3)N3CCc4ccccc4C3)cc2c1 (stereo not drawn) | 3.5 | 7.0 | -11.2 | 7.5 | 1.2 | 1.2 | nt | nt
CNc1ccc2ncc(-c3cccc(C(=O)N(C)C)c3)n2n1 | 3.5 | nt | 6.2 | -8.6 | nt | 41.9* | 39.6* | 41.8*
CC1CCN(C(=O)COC(=O)c2ccccc2NCCO)CC1 | -8.7 | -4.9 | 5.8 | -1.4 | 0.1 | 21.4* | 25.8* | 22.4*
C[C@@H]1ON(C)[C@H]2C[C@H]3c4[nH]c5cccc(-c6ccc7c(c6)OCO7)c5c4CCN3C(=O)[C@@H]12 | -6.9 | nt | nt | 0.1 | nt | -2.8 | nt | nt
O=C(O)CCC(=O)c1ccc2ccc3cccc4ccc1c2c34 | 1.2 | nt | nt | -8.4 | nt | 26.0* | 62.3* | 65.0*
CCC[C@@H](NS(=O)(=O)c1ccc(C)cc1)C(=O)Oc1ccc2c3c(c(=O)oc2c1)CCC3 | -3.2 | -57.1 | -1.4 | -3.2 | 1.4 | 41.8* | 631.0* | 536.1*

Compound activity: PubChem BioAssay, several laboratories
